Drawing on ChEMBL document CHEMBL1149106, “Design, synthesis, and evaluation of aza-peptide epoxides as selective and potent inhibitors of caspases-1, -3, -6, and -8” (J Med Chem, 2004), this text covers k2 for 12 compounds.

Caspase-8 (Homo sapiens), sequence (Q14790 217-374 limits assumed): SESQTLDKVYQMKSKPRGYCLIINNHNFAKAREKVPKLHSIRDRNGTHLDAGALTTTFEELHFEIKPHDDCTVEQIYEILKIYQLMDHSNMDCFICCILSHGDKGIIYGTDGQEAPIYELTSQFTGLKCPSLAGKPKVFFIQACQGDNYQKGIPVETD
Caspase-8 (Homo sapiens), sequence (Q14790 385-479 limits assumed): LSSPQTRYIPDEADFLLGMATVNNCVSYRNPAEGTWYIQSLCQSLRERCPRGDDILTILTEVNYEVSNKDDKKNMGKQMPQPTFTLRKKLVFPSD

The first assay addresses T1, Caspase-1 (Homo sapiens) (UniProt P29466).
T1 sequence (whole entry): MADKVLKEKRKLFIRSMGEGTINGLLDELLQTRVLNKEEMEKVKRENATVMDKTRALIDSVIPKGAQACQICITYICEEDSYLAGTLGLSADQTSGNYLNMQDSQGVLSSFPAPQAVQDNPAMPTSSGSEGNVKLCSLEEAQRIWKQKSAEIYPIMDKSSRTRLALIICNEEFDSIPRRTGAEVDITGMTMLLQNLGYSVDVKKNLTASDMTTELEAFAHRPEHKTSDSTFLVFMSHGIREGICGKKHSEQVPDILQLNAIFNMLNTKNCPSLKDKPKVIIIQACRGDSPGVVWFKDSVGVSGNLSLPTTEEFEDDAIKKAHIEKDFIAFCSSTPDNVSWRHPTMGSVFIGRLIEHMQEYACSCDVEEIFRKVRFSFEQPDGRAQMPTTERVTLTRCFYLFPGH
In words: Second-order inhibition rate of caspase-1 was determined by progress curve method. The essentials: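 Caspase-1 assay buffer: 100 mM HEPES, 0.5 mM EDTA, 20% (v/v) glycerol, 5 mM DTT, pH 7.5. Substrate: Ac-YVAD-AMC.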
As to `CC(C)[C@H](NC(=O)C(CCC(=O)O)NC(=O)[C@H](CC(=O)O)NC(=O)OCc1ccccc1)C(=O)NN(CC(=O)O)C(=O)[C@H]1O[C@@H]1C(=O)N[C@@H](Cc1ccccc1)C(N)=O` (stereo partly specified), the k2 amounted to 9250 M⁻¹ s⁻¹.

Compound `CC[C@H](C)[C@H](NC(=O)OCc1ccccc1)C(=O)N[C@@H](CCC(=O)O)C(=O)N[C@H](C(=O)NN(CC(=O)O)C(=O)[C@H]1O[C@@H]1C(=O)OCc1ccccc1)[C@@H](C)O` came in with a k2 of 45800 M⁻¹ s⁻¹.

`CC(C)[C@H](NC(=O)CCc1ccccc1)C(=O)N[C@@H](C)C(=O)NN(CC(=O)O)C(=O)[C@H]1O[C@@H]1C(=O)NCC(O)c1ccccc1` (stereo partly specified) came in with a k2 of 12200 M⁻¹ s⁻¹.

On to `CC(C)[C@H](NC(=O)[C@H](CCC(=O)O)NC(=O)OCc1ccccc1)C(=O)NN(CC(=O)O)C(=O)[C@H]1O[C@@H]1C(=O)NCCc1ccccc1`, for which the k2 came out at 41100 M⁻¹ s⁻¹.

Turning to `CC(C)[C@H](NC(=O)CCc1ccccc1)C(=O)N[C@@H](C)C(=O)NN(CC(=O)O)C(=O)[C@H]1O[C@@H]1C(=O)NCCc1ccccc1`, the k2 came to 17100 M⁻¹ s⁻¹.

A further assay has as its target T2, Caspase-3 (Homo sapiens) (UniProt P42574).
T2 sequence (whole entry): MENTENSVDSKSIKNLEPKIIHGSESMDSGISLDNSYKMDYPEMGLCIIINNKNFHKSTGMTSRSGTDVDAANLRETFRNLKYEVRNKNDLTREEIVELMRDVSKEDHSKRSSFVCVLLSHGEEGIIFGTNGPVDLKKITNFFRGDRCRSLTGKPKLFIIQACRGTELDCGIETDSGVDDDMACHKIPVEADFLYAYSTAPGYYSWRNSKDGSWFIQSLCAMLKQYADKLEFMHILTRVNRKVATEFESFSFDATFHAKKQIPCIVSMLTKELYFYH
The experiment in a line: Second-order inhibition rate of caspase-3 was determined by progress curve method. The gist of the method: (§1)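 Caspases-3, -6 and -8 were assayed in 50 mM HEPES, 100 mM NaCl, 0.1% (w/v) CHAPS, 10% (w/v) sucrose and 10 mM DTT, pH 7.4. Substrate: Cbz-DEVD-AFC or Cbz-DEVD-AMC.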
For `CCNC(=O)[C@H]1O[C@@H]1C(=O)N(CC(=O)O)NC(=O)[C@H](C)NC(=O)[C@@H](NC(=O)CCc1ccccc1)C(C)C`, the k2 was found to be 1910 M⁻¹ s⁻¹.

The compound `CC(C)C[C@H](NC(=O)OCc1ccccc1)C(=O)NC(CCC(=O)O)C(=O)N[C@H](C(=O)NN(CC(=O)O)C(=O)[C@H]1O[C@@H]1C(=O)NCCc1ccccc1)[C@@H](C)O` (stereo partly specified) gave a k2 of 2550 M⁻¹ s⁻¹.

Take `CC(C)C[C@H](NC(=O)OCc1ccccc1)C(=O)NC(CCC(=O)O)C(=O)N[C@H](C(=O)NN(CC(=O)O)C(=O)[C@H]1O[C@@H]1C(=O)N[C@@H](C)C(=O)NCc1ccccc1)[C@@H](C)O` (stereo partly specified): the k2 came out at 1280 M⁻¹ s⁻¹.

Regarding `CC(C)[C@H](NC(=O)OCc1ccccc1)C(=O)NN(CC(=O)O)C(=O)[C@H]1O[C@@H]1CCc1ccccc1`, the k2 came to 310 M⁻¹ s⁻¹.

`CC(C)[C@H](NC(=O)C(CCC(=O)O)NC(=O)[C@H](CC(=O)O)NC(=O)OCc1ccccc1)C(=O)NN(CC(=O)O)C(=O)[C@H]1O[C@@H]1C(=O)N[C@@H](Cc1ccccc1)C(N)=O` (stereo partly specified) displayed a k2 of 722000 M⁻¹ s⁻¹.

On to `CCOC(=O)[C@H]1O[C@@H]1C(=O)N(CC(=O)O)NC(=O)[C@@H](NC(=O)OCc1ccccc1)C(C)C`, for which the k2 amounted to 3650 M⁻¹ s⁻¹.

`CC[C@H](C)[C@H](NC(=O)OCc1ccccc1)C(=O)N[C@@H](CCC(=O)O)C(=O)N[C@H](C(=O)NN(CC(=O)O)C(=O)[C@H]1O[C@@H]1C(=O)OCc1ccccc1)[C@@H](C)O` yielded a k2 of 9500 M⁻¹ s⁻¹.

`CC(C)[C@H](NC(=O)CCc1ccccc1)C(=O)N[C@@H](C)C(=O)NN(CC(=O)O)C(=O)[C@H]1O[C@@H]1C(=O)NCC(O)c1ccccc1` (stereo partly specified) registered a k2 of 510 M⁻¹ s⁻¹.

`CC[C@H](C)[C@H](NC(=O)OCc1ccccc1)C(=O)N[C@@H](CCC(=O)O)C(=O)N[C@H](C(=O)NN(CC(=O)O)C(=O)[C@@H]1O[C@H]1C(=O)N[C@@H](C)C(=O)NCc1ccccc1)[C@@H](C)O` showed a k2 of 3050 M⁻¹ s⁻¹.

For `CC(C)[C@H](NC(=O)[C@H](CCC(=O)O)NC(=O)OCc1ccccc1)C(=O)NN(CC(=O)O)C(=O)[C@H]1O[C@@H]1C(=O)NCCc1ccccc1`, the k2 was 27300 M⁻¹ s⁻¹.

In the case of `CC(C)[C@H](NC(=O)CCc1ccccc1)C(=O)N[C@@H](C)C(=O)NN(CC(=O)O)C(=O)[C@H]1O[C@@H]1C(=O)NCCc1ccccc1`, the k2 came out at 1110 M⁻¹ s⁻¹.

`CC(C)[C@H](NC(=O)OCc1ccccc1)C(=O)NN(CC(=O)O)C(=O)[C@H]1O[C@@H]1C(=O)O`: the k2 stood at 1110 M⁻¹ s⁻¹.

The next assay has as its target T3, Caspase-6 (Homo sapiens) (UniProt P55212).
T3 sequence (whole entry): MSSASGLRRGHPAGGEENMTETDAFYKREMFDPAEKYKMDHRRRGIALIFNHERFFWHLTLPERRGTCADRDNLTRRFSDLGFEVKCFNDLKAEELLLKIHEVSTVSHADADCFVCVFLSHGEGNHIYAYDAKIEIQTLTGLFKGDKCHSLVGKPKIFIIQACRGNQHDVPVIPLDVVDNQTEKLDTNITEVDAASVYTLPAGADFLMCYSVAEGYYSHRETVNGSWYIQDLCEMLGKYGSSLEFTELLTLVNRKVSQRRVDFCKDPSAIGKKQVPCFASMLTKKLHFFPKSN
In words: Second-order inhibition rate of caspase-6 was determined by progress curve method. The gist of the method:
as §1
For `CCNC(=O)[C@H]1O[C@@H]1C(=O)N(CC(=O)O)NC(=O)[C@H](C)NC(=O)[C@@H](NC(=O)CCc1ccccc1)C(C)C`, the k2 came to 142 M⁻¹ s⁻¹.

Regarding `CC(C)C[C@H](NC(=O)OCc1ccccc1)C(=O)NC(CCC(=O)O)C(=O)N[C@H](C(=O)NN(CC(=O)O)C(=O)[C@H]1O[C@@H]1C(=O)NCCc1ccccc1)[C@@H](C)O` (stereo partly specified), the k2 is 10000 M⁻¹ s⁻¹.

On to `CC(C)C[C@H](NC(=O)OCc1ccccc1)C(=O)NC(CCC(=O)O)C(=O)N[C@H](C(=O)NN(CC(=O)O)C(=O)[C@H]1O[C@@H]1C(=O)N[C@@H](C)C(=O)NCc1ccccc1)[C@@H](C)O` (stereo partly specified), for which the k2 turned out to be 6660 M⁻¹ s⁻¹.

The compound `CC(C)[C@H](NC(=O)OCc1ccccc1)C(=O)NN(CC(=O)O)C(=O)[C@H]1O[C@@H]1CCc1ccccc1` showed a k2 of 44 M⁻¹ s⁻¹.

Compound `CC(C)[C@H](NC(=O)C(CCC(=O)O)NC(=O)[C@H](CC(=O)O)NC(=O)OCc1ccccc1)C(=O)NN(CC(=O)O)C(=O)[C@H]1O[C@@H]1C(=O)N[C@@H](Cc1ccccc1)C(N)=O` (stereo partly specified) yielded a k2 of 6140 M⁻¹ s⁻¹.

In turn, `CCOC(=O)[C@H]1O[C@@H]1C(=O)N(CC(=O)O)NC(=O)[C@@H](NC(=O)OCc1ccccc1)C(C)C` registered a k2 of 350 M⁻¹ s⁻¹.

Consider `CC[C@H](C)[C@H](NC(=O)OCc1ccccc1)C(=O)N[C@@H](CCC(=O)O)C(=O)N[C@H](C(=O)NN(CC(=O)O)C(=O)[C@H]1O[C@@H]1C(=O)OCc1ccccc1)[C@@H](C)O`, for which the k2 is 86200 M⁻¹ s⁻¹.

`CC(C)[C@H](NC(=O)CCc1ccccc1)C(=O)N[C@@H](C)C(=O)NN(CC(=O)O)C(=O)[C@H]1O[C@@H]1C(=O)NCC(O)c1ccccc1` (stereo partly specified) showed a k2 of 63 M⁻¹ s⁻¹.

`CC[C@H](C)[C@H](NC(=O)OCc1ccccc1)C(=O)N[C@@H](CCC(=O)O)C(=O)N[C@H](C(=O)NN(CC(=O)O)C(=O)[C@@H]1O[C@H]1C(=O)N[C@@H](C)C(=O)NCc1ccccc1)[C@@H](C)O` gave a k2 of 38200 M⁻¹ s⁻¹.

`CC(C)[C@H](NC(=O)[C@H](CCC(=O)O)NC(=O)OCc1ccccc1)C(=O)NN(CC(=O)O)C(=O)[C@H]1O[C@@H]1C(=O)NCCc1ccccc1` returned a k2 of 3130 M⁻¹ s⁻¹.

Regarding `CC(C)[C@H](NC(=O)CCc1ccccc1)C(=O)N[C@@H](C)C(=O)NN(CC(=O)O)C(=O)[C@H]1O[C@@H]1C(=O)NCCc1ccccc1`, the k2 is 130 M⁻¹ s⁻¹.

Compound `CC(C)[C@H](NC(=O)OCc1ccccc1)C(=O)NN(CC(=O)O)C(=O)[C@H]1O[C@@H]1C(=O)O` yielded a k2 of 90 M⁻¹ s⁻¹.

For a further assay, the target named is Caspase-8 (Homo sapiens) (UniProt Q14790). In words: Second-order inhibition rate of caspase-8 was determined by progress curve method. The essentials:
as §1
Consider `CCNC(=O)[C@H]1O[C@@H]1C(=O)N(CC(=O)O)NC(=O)[C@H](C)NC(=O)[C@@H](NC(=O)CCc1ccccc1)C(C)C`, for which the k2 came to 6050 M⁻¹ s⁻¹.

Compound `CC(C)C[C@H](NC(=O)OCc1ccccc1)C(=O)NC(CCC(=O)O)C(=O)N[C@H](C(=O)NN(CC(=O)O)C(=O)[C@H]1O[C@@H]1C(=O)NCCc1ccccc1)[C@@H](C)O` (stereo partly specified) registered a k2 of 53300 M⁻¹ s⁻¹.

For the compound `CC(C)C[C@H](NC(=O)OCc1ccccc1)C(=O)NC(CCC(=O)O)C(=O)N[C@H](C(=O)NN(CC(=O)O)C(=O)[C@H]1O[C@@H]1C(=O)N[C@@H](C)C(=O)NCc1ccccc1)[C@@H](C)O` (stereo partly specified), the k2 stood at 44800 M⁻¹ s⁻¹.

Take `CC(C)[C@H](NC(=O)OCc1ccccc1)C(=O)NN(CC(=O)O)C(=O)[C@H]1O[C@@H]1CCc1ccccc1`: the k2 was 180 M⁻¹ s⁻¹.

In the case of `CC(C)[C@H](NC(=O)C(CCC(=O)O)NC(=O)[C@H](CC(=O)O)NC(=O)OCc1ccccc1)C(=O)NN(CC(=O)O)C(=O)[C@H]1O[C@@H]1C(=O)N[C@@H](Cc1ccccc1)C(N)=O` (stereo partly specified), the k2 amounted to 29600 M⁻¹ s⁻¹.

On to `CCOC(=O)[C@H]1O[C@@H]1C(=O)N(CC(=O)O)NC(=O)[C@@H](NC(=O)OCc1ccccc1)C(C)C`, for which the k2 was determined as 1260 M⁻¹ s⁻¹.

With `CC[C@H](C)[C@H](NC(=O)OCc1ccccc1)C(=O)N[C@@H](CCC(=O)O)C(=O)N[C@H](C(=O)NN(CC(=O)O)C(=O)[C@H]1O[C@@H]1C(=O)OCc1ccccc1)[C@@H](C)O`, the k2 turned out to be 58500 M⁻¹ s⁻¹.

Compound `CC(C)[C@H](NC(=O)CCc1ccccc1)C(=O)N[C@@H](C)C(=O)NN(CC(=O)O)C(=O)[C@H]1O[C@@H]1C(=O)NCC(O)c1ccccc1` (stereo partly specified) returned a k2 of 4090 M⁻¹ s⁻¹.

The compound `CC[C@H](C)[C@H](NC(=O)OCc1ccccc1)C(=O)N[C@@H](CCC(=O)O)C(=O)N[C@H](C(=O)NN(CC(=O)O)C(=O)[C@@H]1O[C@H]1C(=O)N[C@@H](C)C(=O)NCc1ccccc1)[C@@H](C)O` came in with a k2 of 56000 M⁻¹ s⁻¹.

`CC(C)[C@H](NC(=O)[C@H](CCC(=O)O)NC(=O)OCc1ccccc1)C(=O)NN(CC(=O)O)C(=O)[C@H]1O[C@@H]1C(=O)NCCc1ccccc1`: the k2 worked out at 72700 M⁻¹ s⁻¹.

In turn, `CC(C)[C@H](NC(=O)CCc1ccccc1)C(=O)N[C@@H](C)C(=O)NN(CC(=O)O)C(=O)[C@H]1O[C@@H]1C(=O)NCCc1ccccc1` had a k2 of 10100 M⁻¹ s⁻¹.

`CC(C)[C@H](NC(=O)OCc1ccccc1)C(=O)NN(CC(=O)O)C(=O)[C@H]1O[C@@H]1C(=O)O` registered a k2 of 370 M⁻¹ s⁻¹.
